# In ChEMBL document CHEMBL1145857, “Toward tissue-selective pancreatic B-cells KATP channel openers belonging to 3-alkylamino-7-halo-4H-1,2,4-benzothiadiazine 1,1-dioxides” (J Med Chem, 2003):
# Assays:
# Format in all cases: functional
# [1] = species on record: Rattus norvegicus; assay: Percent inhibition of residual insulin release from rat pancreatic islets in the presence of 16.7 mM glucose at 50 uM concentration
# Summary of the method: (§1)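 Islets isolated by collagenase from fed Wistar rats (180–220 g); groups of 10 islets preincubated 30 min at 37 °C in bicarbonate salt medium with 2.8 mM glucose and 0.5% dialyzed albumin under O2/CO2 95:5, then incubated 90 min at 37 °C with 16.7 mM glucose plus drug. Insulin measured by radioimmunoassay against rat insulin standard; residual release as % of drug-free 16.7 mM glucose control; IC50 estimated.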
# [2] = species on record: Rattus norvegicus; assay: Percent inhibition of residual insulin release from rat pancreatic islets in the presence of 16.7 mM glucose at 1 uM concentration; summary of the method: as §1
# [3] = species on record: Rattus norvegicus; assay: Concentration required to inhibit insulin release in rat
# [4] = species on record: Rattus norvegicus; assay: Estimated selectivity ratio of ED50 and IC50 in rat was calculated
# [5] = species on record: Rattus norvegicus; assay: Percent inhibition of residual insulin release from rat pancreatic islets in the presence of 16.7 mM glucose at 10 uM concentration; summary of the method: as §1
# [6] = species on record: Rattus norvegicus; assay: Effective dose required for relaxation of the 30 mM KCl-induced contraction of rat aortic rings; details: Aorta, read-out: ED50 (the source's name)
# Summary of the method: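 Endothelium-denuded transverse aortic rings (3–4 mm) from fed Wistar rats (180–220 g); isometric tension by force transducer. After 60 min equilibration, contracted with 30 mM KCl; once stable, drug added cumulatively to maximal relaxation or 0.3 mM. Relaxation as % of KCl contraction; ED50 (50% inhibition of KCl plateau) from dose–response curves; mean ± SEM (n).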
Structure (SMILES),IC50 [3] [µM],EC50 [6] [µM],RIS [1] [%],RIS [2] [%],Selectivity [4],RIS [5] [%]
CC(C)C(C)NC1=NS(=O)(=O)c2cc(Cl)ccc2N1 (configuration not stated),> 10,1.2,11,88.1,<0.12,62.7
CCNC1=NS(=O)(=O)c2cc(Cl)ccc2N1,< 1,39.9,2.1,29.2,>40,10.7
CNC1=NS(=O)(=O)c2cc(Br)ccc2N1,1.8,31,6.4,69.9,17,7.3
CCCNC1=NS(=O)(=O)c2cc(Br)ccc2N1,< 10,5.9,7.1,,>0.6,34.7
CCCNC1=NS(=O)(=O)c2cc(Cl)ccc2N1,,55.5,3.6,83.4,21,14.2
CCC(CC)NC1=NS(=O)(=O)c2cc(Cl)ccc2N1,4.5,93.6,8.1,93.7,21,31.7
CCC(C)NC1=NS(=O)(=O)c2cc(F)ccc2N1 (configuration not stated),1.6,39.2,5.9,64.6,25,6.9
CCNC1=NS(=O)(=O)c2cc(Br)ccc2N1,< 1,6.2,4.6,38.1,>6,6.5
CCNC1=NS(=O)(=O)c2cc(F)ccc2N1,1,> 300,6.3,50.8,>300,8.6
CCCNC1=NS(=O)(=O)c2cc(F)ccc2N1,2,166,7.7,69.2,83,15.1
CC(C)C(C)NC1=NS(=O)(=O)c2cc(I)ccc2N1 (configuration not stated),> 50,0.94,51.7,91.9,<0.02,86.2
CCC(C)NC1=NS(=O)(=O)c2cc(Br)ccc2N1 (configuration not stated),4,5.6,4,92.5,1.4,26.8
CNC1=NS(=O)(=O)c2cc(F)ccc2N1,2.2,> 300,5.7,76.1,>136,7.7
CC(C)C(C)NC1=NS(=O)(=O)c2cc(Br)ccc2N1 (configuration not stated),> 10,2.6,21.4,97.2,< 0.26,98.4
CCC(C)NC1=NS(=O)(=O)c2cc(Cl)ccc2N1 (configuration not stated),3.1,15.5,5.5,85.4,5,19.9
CCC(C)NC1=NS(=O)(=O)c2cc(I)ccc2N1 (configuration not stated),> 10,1.3,22.5,84.2,<0.13,64.8
CCC(C)(C)NC1=NS(=O)(=O)c2cc(Cl)ccc2N1,> 10,0.29,,,<0.029,83.2
CC(C)(C)NC1=NS(=O)(=O)c2cc(Cl)ccc2N1,> 10,1.4,,,<0.14,64.4
CC(C)C(C)NC1=NS(=O)(=O)c2cc(F)ccc2N1 (configuration not stated),2.8,26.4,7.9,87.7,9,10.6
CCC(CC)NC1=NS(=O)(=O)c2cc(I)ccc2N1,> 10,79.1,17,,<7.9,67
CC(N/C(=N\C#N)Nc1ccncc1)C(C)(C)C (configuration not stated) [PINACIDIL ANHYDROUS],> 100,0.35,88.8,97.7,,

# The next lines start with results.
IC50 [3] [µM],EC50 [6] [µM],Structure (SMILES),RIS [1] [%],RIS [2] [%],Selectivity [4],RIS [5] [%]
3.4,190,O=S1(=O)N=C(NC2CC2)Nc2ccc(Cl)cc21,5.8,84,56,26.6
3.1,89.4,O=S1(=O)NC(NC2CC2)=Nc2ccc(Br)cc21,4.6,85.1,29,21.1
5.1,> 300,O=S1(=O)NC(NC2CC2)=Nc2ccc(F)cc21,7.5,104.5,>58,32.5
> 10,41.2,O=S1(=O)NC(NCC2CC2)=Nc2ccc(Cl)cc21,15.2,,<4,65.9
< 10,146,O=S1(=O)NC(NCC2CC2)=Nc2ccc(F)cc21,6.4,,>15,39.8
1.8,58,O=S1(=O)NC(NC2CCCC2)=Nc2ccc(F)cc21,5.4,68.8,32,6.6
< 10,22.2,O=S1(=O)NC(NC2CCC2)=Nc2ccc(I)cc21,,,>2.2,30.6
2.7,> 300,C=CCNC1=Nc2ccc(F)cc2S(=O)(=O)N1,4.1,84.1,>111,12.8
1.3,34.9,O=S1(=O)N=C(NC2CCC2)Nc2ccc(Cl)cc21,8.1,60.2,27,6.4
2.8,3,C=CCNC1=Nc2ccc(Br)cc2S(=O)(=O)N1,4.8,77.2,1.1,23.7
1.1,21.7,O=S1(=O)NC(NC2CCC2)=Nc2ccc(Br)cc21,6.1,54.8,20,9.6
3.1,28.9,C=CCNC1=Nc2ccc(Cl)cc2S(=O)(=O)N1,7.8,87.9,9,17.3
,22.4,CC1=Nc2ccc(Cl)cc2S(=O)(=O)N1 [DIAZOXIDE],26.7,,,
